# Compound activity from PubChem BioAssay.
# APP 5'UTR act: activators of APP 5'UTR luciferase reporter, primary screen, SH-SY5Y cells. SH-SY5Y APP 5'UTR luciferase reporter, luminescence; zero percent = DMSO vehicle wells. activation, % at 2 µM. 190,000 tested, 1% active;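 active means activation above a set limit, based on mean plus 3 SD of controls, cut at about 140% in these data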
# NF-kB expr up: activators of NF-kB expression in neurons, primary screen, cell-based, HTS | human neuronal cells, NF-kB reporter expression; stronger effect = higher value | fold change at 12.5 µM | 190,000 tested, 1.6% active; in the data active means fold change above about 3.3
# STAT1 act-1: STAT1 signaling activators, primary screen, cell-based, HTS, luciferase reporter | NIH 3T3 STAT1-luciferase reporter, IFN-gamma, luminescence; 100% = IFN-gamma alone, no compound | activation (% of control), % at 5.5 µM | 200,000 tested, 2.6% active;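 active means activation above the screen-wide mean activation plus 3 SD, cut at about 130% in these data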;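 further: raw ratio to IFN-gamma control signal so 100% means no change and 0% no light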
# STAT3 act-1: IL-6 driven STAT3 reporter potentiators, primary screen, U3A cells, luciferase, luminescence, MLSCN library. IL-6 STAT3-luciferase reporter; 100% = signal with IL-6 EC80 alone. activation (% of control), % at 5.6 µM. AID 871, 2007. 190,000 tested, 0.91% active;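 active means activation above the screen-wide mean of compound activation plus 3 SD, cut at about 130% in these data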;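 further: 0% = background luminescence of wells with medium and substrate only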
#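 Material: STAT3-luciferase reporter U3A cells; Probe or stimulus: IL-6 (33 ng/mL); Incubation: compound pre-incubation 1 h before IL-6, then 6 h stimulation at 37 °C; Technique: luminescence from STAT3-driven luciferase reporter; Evaluation: % activation versus median of IL-6-stimulated wells; Controls: IL-6-only high control.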
# STAT1 inh: STAT1 signaling inhibitors, primary screen, cell-based, HTS, luciferase reporter | NIH 3T3 STAT1-luciferase reporter, IFN-gamma, luminescence | AID 920, 2007 | inhibition, % at 5.5 µM | 200,000 tested, 0.35% active;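 active means inhibition above a set limit, the mean inhibition across all tested compounds plus 3 SD, cut at about 34% in these data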;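 further: 0% = IFN-gamma with DMSO and 100% = IFN-gamma with 300 µM nifuroxazide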
# STAT3 inh: IL-6 driven STAT3 reporter inhibitors, primary screen, U3A cells, luciferase, luminescence, MLSCN library; IL-6 STAT3-luciferase reporter; host cell line lacks STAT1; inhibition, % at 5.5 µM; 190,000 tested, 0.89% active;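 active means inhibition above the mean inhibition across all screened compounds plus 3 SD, cut at about 44% in these data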;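 further: 0% = DMSO only wells and 100% = 100 µM nifuroxazide control wells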
# STAT3 act-2: STAT3 reporter potentiators, retest of hits, confirmation, U3A cells, luciferase, luminescence; 1,200 tested, 64% active; shares compounds with STAT3 act-1; IL-6 potentiation; U3A cells lack STAT1; 100 means same as IL-6 alone; potentiation (% of control), % at 5.7 µM; AID 1267, 2008;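 active means percent activation of the STAT3 luciferase reporter above a set limit taken from the earlier primary screen, cut at about 130% in these data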;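 further: 0% = background signal of medium plus substrate and 100% = median of IL-6 with DMSO wells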
# NFkB act STAT3ct: NF-kB reporter activators in human cells, counter-screen for STAT3 activator project. shares compounds with STAT3 act-1. NF-kappaB reporter activation. activation (% of control), % at 5.7 µM. 1,200 tested, 11% active. AID 1309, 2008; in the data active means activation above about 120%;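 further: reporter induced by TNF-alpha stimulation; 100% = median of stimulated DMSO wells and 0% = no signal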
# STAT1 act-2: STAT1 reporter activators, IFN-gamma induced, counter-screen for STAT3 activator project, cell-based, NIH 3T3, luciferase luminescence; shares compounds with STAT3 act-1; NIH 3T3 STAT1-luciferase reporter; activation (% of control), % at 5.7 µM; 1,200 tested, 13% active; AID 1318, 2008;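 active means activation above the solvent-only control well mean plus 3 SD, set per screening run, cut at about 120% in these data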;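 further: 100% = IFN-gamma with DMSO median signal so 100% means no change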
# Starred values were filed as active, the others as inactive; x = not tested or not shown. Hits are enriched below; roughly 5.1% of the tested compounds scored in any of these assays.
SMILES,APP 5'UTR act,NF-kB expr up,STAT1 act-1,STAT3 act-1,STAT1 inh,STAT3 inh,STAT3 act-2,NFkB act STAT3ct,STAT1 act-2
Cn1nc(Oc2ncc(C(F)(F)F)cc2Cl)cc1C(F)(F)F,6,1,100,94,0,9,x,x,x
O=c1c2ccc([N+](=O)[O-])c3cccc(c32)c2nc3ccccc3n12,8,1,83,148*,19,-48,150*,69,88
CCN(C(=S)Nc1cccnc1)c1cccc2ccccc12,-2,x,97,137*,4,-34,128,101,92
CN(C)CCn1c(NC(=O)c2ccc(Cl)cc2)nc2ccccc21,x,1.5,125,164*,-26,-76,157*,119,123*
Cc1cccc(NC(=O)c2cc([N+](=O)[O-])ccc2Cl)c1O,5,1.2,95,155*,6,-49,162*,110,98
CCCN(CCC)C(=O)Cn1c2ccccc2c2nc(=O)cc(C)n21,-14,1.1,85,165*,16,-65,161*,105,90
Cc1c(/C=N/NC(=O)CNc2ccccc2)c2ccccn2c1C(=O)c1ccccc1,3,0.52,103,106,-3,-1,x,x,x
COc1cccc(OCCSc2nnc3sc4ccccc4n23)c1,3,1.7,103,88,-3,14,x,x,x
Cc1ccc2oc(-c3cccc(NC(=S)NC(=O)/C=C/c4ccco4)c3)nc2c1,16,0.49,110,138*,-11,-37,130,109,123*
CCOC(=O)c1cc(-c2ccc(C)cc2)n(CCC(=O)N2CCN(c3ccccn3)CC2)c1C,3,0.6,99,101,1,-1,x,x,x
COCCn1nnnc1C(c1cc2cc(C)ccc2[nH]c1=O)N1CCc2ccccc21 (stereo unspecified),x,1,96,150*,5,-59,106,108,97
Cc1cccc(NC(=O)c2ccc([N+](=O)[O-])cc2Cl)n1,2,1.1,100,101,0,0,x,x,x
C/C(=N\N1CCN(c2ccccc2)CC1)c1ccncc1,11,1.4,107,85,-7,20,x,x,x
COc1ccc(C)cc1-n1nnnc1SCc1nc2ccccc2s1,73,0.69,118,147*,-19,-47,144*,119,128*
COc1cc2c(cc1NC(=O)c1ccncc1)oc1ccccc12,57,1.4,117,155*,-18,-60,137*,105,120
Oc1oc(-c2ccccc2)nc1C=Nc1cccc2ccccc12,-6,1.4,101,144*,-1,-46,129,106,97
CC(=O)Nc1ccc(S(=O)(=O)NNC(=O)c2cc3c4ccccc4n(C)c3s2)cc1,0,1.2,96,139*,4,-37,142*,106,111
CS(=O)(=O)N(CCc1ccccc1)CC(=O)N1CCN(c2ccc(F)cc2)CC1,8,x,111,90,-1,15,x,x,x
Cc1c(C(=O)Nc2ccccn2)oc2ccccc12,153*,4.5*,124,154*,-28,-59,218*,142*,173*
O=C1NC(c2ccccc2)Nc2c1sc(=S)n2-c1ccccc1 (stereo unspecified),-18,1,82,100,20,1,x,x,x
O=C(Nc1ccccc1)c1ccc2ccccc2n1,179*,6.6*,123,153*,-25,-49,188*,141*,176*
O=C(NC1CC1)c1cc2c(F)cccc2s1,-6,1.2,101,83,-1,25,x,x,x
Cc1cc(C)n2nc(Nc3ccccc3)cc2n1,27,2,83,157*,18,-62,168*,112,105
O=C(OCc1nc2ccccc2s1)C1CCN(C2=NS(=O)(=O)c3ccccc32)CC1,51,1.3,112,147*,-14,-44,142*,121*,134*
COc1ccc(OC)c(Nc2nc(-c3cccs3)cs2)c1,1,1.1,110,147*,-11,-53,121,112,103
SMILES,APP 5'UTR act,NF-kB expr up,STAT1 act-1,STAT3 act-1,STAT1 inh,STAT3 inh,STAT3 act-2,NFkB act STAT3ct,STAT1 act-2
O=C(C1CCC(C(=O)N2CCc3ccccc32)CC1)N1CCc2ccccc21 (stereo unspecified),-16,1.2,97,95,4,11,x,x,x
CC(C)(C)n1nnnc1SCC(=O)Nc1nn(-c2ccccc2)nc1C(N)=O,-14,1,122,96,-22,9,x,x,x
O=Cc1ccc2cccnc2n1,-1,0.88,106,148*,-7,-49,146*,106,103
CN1CCN(c2ccc(NC(=O)Cc3ccccc3)cc2)CC1,x,2.4,113,103,-15,-1,x,x,x
CC1=C(C#N)C(c2ccccc2O)C(C#N)=C(C)N1,32,1.1,93,143*,7,-47,151*,103,99
CN(C)C(=O)c1ccc(N/C=C(\C=O)c2nc3ccccc3o2)cc1,-19,0.95,94,141*,5,-44,138*,104,94
CC(C)CN(C(=O)CSc1nnnn1-c1ccccc1)c1c(N)n(CC(C)C)c(=O)[nH]c1=O,6,1.1,99,101,0,1,x,x,x
C=CCn1c(SCC)nc2sc3c(c2c1=O)CCc1ccccc1-3,-9,1.2,101,137*,-1,-32,113,104,100
Cc1cc(OCc2nc(-c3cccs3)no2)cc(C)c1Cl,10,1.4,102,94,-2,12,x,x,x
CCN(CC)S(=O)(=O)c1ccc(N=N/C(C(C)=O)=C(/C)O)cc1,-13,1.1,98,104,2,-5,x,x,x
O=C(NC1CC1)C1CCN(C2CCN(C(=O)c3ccc4cccc(F)c4n3)CC2)CC1,8,0.91,108,101,-10,3,x,x,x
CCSc1ncc(/C=N/Nc2ccccc2)n1C,23,1.8,100,115,0,-12,x,x,x
